# From ChEMBL document CHEMBL1255443, “CEM-101 activity against Gram-positive organisms” (Antimicrob Agents Chemother, 2010)
# Active and inactive are the calls of the source.
# How the values were obtained:
# Streptococcus mitis [1] = experiment: Antibacterial activity against Streptococcus mitis 112-1885A assessed as bactericidal at 4 times MIC in 24 hrs by time kill study; assay type: functional, organism-based
# Procedure, shortened: (§1)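 Time-kill assay following earlier published methods. Each agent tested at 2×, 4× and 8× its MIC for the strain. Viable colony counts taken at 0, 2, 4, 8 and 24 h. Bactericidal activity defined as a ≥3 log10 CFU/ml drop from the starting inoculum within 24 h.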
# Streptococcus mitis [2] = experiment: Antibacterial activity against Streptococcus mitis 112-1885A assessed as bactericidal at 2 times MIC in 24 hrs by time kill study; assay type: functional, organism-based; procedure, shortened: as §1
# Streptococcus mitis [3] = experiment: Antibacterial activity against Streptococcus mitis 112-1885A assessed as bactericidal at 8 times MIC in 24 hrs by time kill study; assay type: functional, organism-based; procedure, shortened: as §1
# [4] = test system: Staphylococcus epidermidis; experiment: Antibacterial activity against Staphylococcus epidermidis 2777A assessed as bacteriostatic by time kill study
# Staphylococcus aureus [5] = experiment: Antibacterial activity against Staphylococcus aureus ATCC 29213 assessed as bactericidal at 8 times MIC in 24 hrs by time kill study; assay type: functional, organism-based; procedure, shortened: as §1
# Streptococcus pneumoniae [6] = experiment: Antibacterial activity against Streptococcus pneumoniae ATCC 49619 assessed as bactericidal at 2 times MIC in 24 hrs by time kill study; assay type: functional, organism-based; procedure, shortened: as §1
# Streptococcus pneumoniae [7] = experiment: Antibacterial activity against Streptococcus pneumoniae ATCC 49619 assessed as bactericidal at 4 times MIC in 24 hrs by time kill study; assay type: functional, organism-based; procedure, shortened: as §1
# Streptococcus pneumoniae [8] = experiment: Antibacterial activity against Streptococcus pneumoniae ATCC 49619 assessed as bactericidal at 8 times MIC in 24 hrs by time kill study; assay type: functional, organism-based; procedure, shortened: as §1
# Streptococcus pyogenes [9] = experiment: Antibacterial activity against Streptococcus pyogenes 117-1612A assessed as bactericidal at 8 times MIC in 24 hrs by time kill study; assay type: functional, organism-based; procedure, shortened: as §1
# Streptococcus pneumoniae [10] = experiment: Antimicrobial activity against Streptococcus pneumoniae 063-1085A after passaging with CEM-101 by broth microdilution method; assay type: functional
# Procedure, shortened: (§2)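 Multistep resistance selection by CLSI reference broth microdilution. The full content of the last well showing growth was resuspended in broth to a 0.5 McFarland standard, and 5 × 10^5 CFU/ml was used for the next MIC panel, repeated over 7 passage days. Reversion was checked by three consecutive drug-free agar passages, followed by a final broth microdilution MIC. A ≥8-fold MIC change from initial counted as significant resistance.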
# Streptococcus pyogenes [11] = experiment: Antimicrobial activity against Streptococcus pyogenes 117-1612A after passaging with CEM-101 by broth microdilution method; assay type: functional; procedure, shortened: as §2
# [12] = test system: Staphylococcus epidermidis; experiment: Antimicrobial activity against Staphylococcus epidermidis 095-2777A by broth microdilution method
# Staphylococcus aureus [13] = experiment: Antimicrobial activity against Staphylococcus aureus 117-453D after passaging with CEM-101 by broth microdilution method; assay type: functional; procedure, shortened: as §2
# Staphylococcus aureus [14] = experiment: Antimicrobial activity against Staphylococcus aureus ATCC 29213 after passaging with CEM-101 by broth microdilution method; assay type: functional; procedure, shortened: as §2
# Streptococcus pyogenes [15] = experiment: Antimicrobial activity against Streptococcus pyogenes 088-11708A after passaging with CEM-101 by broth microdilution method; assay type: functional; procedure, shortened: as §2
# Streptococcus pneumoniae [16] = experiment: Antimicrobial activity against Streptococcus pneumoniae ATCC 49619 after passaging with CEM-101 by broth microdilution method; assay type: functional; procedure, shortened: as §2
# Staphylococcus aureus [17] = experiment: Antimicrobial activity against Staphylococcus aureus NRS384 after passaging with CEM-101 by broth microdilution method; assay type: functional; procedure, shortened: as §2
# Enterococcus faecalis [18] = experiment: Antimicrobial activity against Enterococcus faecalis 067-6633A after passaging with CEM-101 by broth microdilution method; assay type: functional; procedure, shortened: as §2
# Staphylococcus aureus [19] = experiment: Antibacterial activity against Staphylococcus aureus ATCC 29213 assessed as log cell killing at 8 times MIC in 24 hrs by time kill study; assay type: functional; procedure, shortened: as §1
# Enterococcus faecium [20] = experiment: Antimicrobial activity against Enterococcus faecium 086-15387A after passaging with CEM-101 by broth microdilution method; assay type: functional; procedure, shortened: as §2
# Haemophilus influenzae = experiment: Antimicrobial activity against Haemophilus influenzae ATCC 49247 after passaging with CEM-101 by broth microdilution method; assay type: functional; procedure, shortened: as §2
# Staphylococcus aureus [21] = experiment: Antimicrobial activity against Staphylococcus aureus 024-11490A after passaging with CEM-101 by broth microdilution method; assay type: functional; procedure, shortened: as §2
# Moraxella catarrhalis = experiment: Antimicrobial activity against Moraxella catarrhalis 117-10142A after passaging with CEM-101 by broth microdilution method; assay type: functional; procedure, shortened: as §2
# [22] = test system: Staphylococcus epidermidis; experiment: Antibacterial activity against Staphylococcus epidermidis 2777A assessed as bactericidal at 8 times MIC in 24 hrs by time kill study
# Enterococcus faecalis [23] = experiment: Antimicrobial activity against Enterococcus faecalis 061-6556A after passaging with CEM-101 by broth microdilution method; assay type: functional; procedure, shortened: as §2
# Staphylococcus aureus [24] = experiment: Antibacterial activity against Staphylococcus aureus ATCC 29213 assessed as bactericidal at 4 times MIC in 24 hrs by time kill study; assay type: functional, organism-based; procedure, shortened: as §1
# Staphylococcus aureus [25] = experiment: Antibacterial activity against Staphylococcus aureus ATCC 29213 assessed as bactericidal at 2 times MIC in 24 hrs by time kill study; assay type: functional, organism-based; procedure, shortened: as §1
# Streptococcus pneumoniae [26] = experiment: Antimicrobial activity against Streptococcus pneumoniae 127-2273B after passaging with CEM-101 by broth microdilution method; assay type: functional; procedure, shortened: as §2
# Staphylococcus aureus [27] = experiment: Antimicrobial activity against Staphylococcus aureus 117-472D after passaging with CEM-101 by broth microdilution method; assay type: functional; procedure, shortened: as §2
# Streptococcus pneumoniae [28] = experiment: Antibacterial activity against Streptococcus pneumoniae 241B assessed as bacteriostatic by time kill study; assay type: functional, organism-based; procedure, shortened: as §1
# Enterococcus faecium [29] = experiment: Antimicrobial activity against Enterococcus faecium 067- after passaging with CEM-101 by broth microdilution method; assay type: functional; procedure, shortened: as §2
# Streptococcus pyogenes [30] = experiment: Antibacterial activity against Streptococcus pyogenes assessed as log cell killing at 8 times MIC in 24 hrs by time kill study; assay type: functional; procedure, shortened: as §1
# Streptococcus pyogenes [31] = experiment: Antibacterial activity against Streptococcus pyogenes 088-11708A assessed as bactericidal at 8 times MIC in 24 hrs by time kill study; assay type: functional, organism-based; procedure, shortened: as §1
# Streptococcus mitis [32] = experiment: Antimicrobial activity against Streptococcus mitis 112-1885A after passaging with CEM-101 by broth microdilution method; assay type: functional; procedure, shortened: as §2
# [33] = test system: Staphylococcus epidermidis; experiment: Antibacterial activity against Staphylococcus epidermidis 2777A assessed as bactericidal at 4 times MIC in 24 hrs by time kill study
# Streptococcus mitis [34] = experiment: Antimicrobial activity against Streptococcus mitis 051-4933A after passaging with CEM-101 by broth microdilution method; assay type: functional; procedure, shortened: as §2
# Enterococcus faecalis [35] = experiment: Antibacterial activity against Enterococcus faecalis ATCC 29212 assessed as bacteriostatic by time kill study; assay type: functional, organism-based; procedure, shortened: as §1
# Streptococcus pyogenes [36] = experiment: Antibacterial activity against Streptococcus pyogenes 088-11708A assessed as bactericidal at 4 times MIC in 24 hrs by time kill study; assay type: functional, organism-based; procedure, shortened: as §1
# [37] = test system: Staphylococcus epidermidis; experiment: Antibacterial activity against Staphylococcus epidermidis assessed as log cell killing at 8 times MIC in 24 hrs by time kill study; assay type: functional; procedure, shortened: as §1
# Staphylococcus aureus [38] = experiment: Antimicrobial activity against Staphylococcus aureus 004-573D after passaging with CEM-101 by broth microdilution method; assay type: functional; procedure, shortened: as §2
# Streptococcus pneumoniae [39] = experiment: Antimicrobial activity against Streptococcus pneumoniae 075-241B after passaging with CEM-101 by broth microdilution method; assay type: functional; procedure, shortened: as §2
# Streptococcus pyogenes [40] = experiment: Antibacterial activity against Streptococcus pyogenes 088-11708A assessed as bactericidal at 2 times MIC in 24 hrs by time kill study; assay type: functional, organism-based; procedure, shortened: as §1
# [41] = test system: Staphylococcus epidermidis; experiment: Antibacterial activity against Staphylococcus epidermidis 2777A assessed as bactericidal at 2 times MIC in 24 hrs by time kill study
# Enterococcus faecalis [42] = experiment: Antimicrobial activity against Enterococcus faecalis ATCC 29212 after passaging with CEM-101 by broth microdilution method; assay type: functional; procedure, shortened: as §2
# Streptococcus pneumoniae [43] = experiment: Antibacterial activity against Streptococcus pneumoniae ATCC 49619 assessed as log cell killing at 8 times MIC in 24 hrs by time kill study; assay type: functional; procedure, shortened: as §1
# [44] = test system: Staphylococcus haemolyticus; experiment: Antimicrobial activity against Staphylococcus haemolyticus 064-4090A after passaging with CEM-101 by broth microdilution method; assay type: functional; procedure, shortened: as §2
smiles,measurement,setting,value
CC[C@H]1OC(=O)[C@H](C)C(=O)[C@H](C)[C@@H](O[C@@H]2O[C@H](C)C[C@H](N(C)C)[C@H]2O)[C@](C)(OC)C[C@@H](C)C(=O)[C@H](C)[C@H]2N(CCCCn3cnc(-c4cccnc4)c3)C(=O)O[C@]12C,Activity,Streptococcus mitis [1],Active
same,Activity,Streptococcus mitis [2],Active
same,Activity,Streptococcus mitis [3],Active
same,Activity,[4],Active
same,Activity,Staphylococcus aureus [5],Active
CC[C@H]1OC(=O)[C@H](C)[C@@H](O[C@H]2C[C@@](C)(OC)[C@@H](O)[C@H](C)O2)[C@H](C)[C@@H](O[C@@H]2O[C@H](C)C[C@H](N(C)C)[C@H]2O)[C@](C)(O)C[C@@H](C)C(=O)[C@H](C)[C@@H](O)[C@]1(C)O,Activity,Streptococcus pneumoniae [6],Active
same,Activity,Streptococcus pneumoniae [7],Active
same,Activity,Streptococcus pneumoniae [8],Active
same,Activity,Streptococcus pyogenes [9],Active
same,Activity,Staphylococcus aureus [5],Active
CC[C@H]1OC(=O)[C@H](C)[C@@H](O[C@H]2C[C@@](C)(OC)[C@@H](O)[C@H](C)O2)[C@H](C)[C@@H](O[C@@H]2O[C@H](C)C[C@H](N(C)C)[C@H]2O)[C@](C)(OC)C[C@@H](C)C(=O)[C@H](C)[C@@H](O)[C@]1(C)O [CLARITHROMYCIN],Activity,Staphylococcus aureus [5],Active
CC[C@H]1OC(=O)[C@@](C)(F)C(=O)[C@H](C)[C@@H](O[C@@H]2O[C@H](C)C[C@H](N(C)C)[C@H]2O)[C@](C)(OC)C[C@@H](C)C(=O)[C@H](C)[C@H]2N(CCCCn3cc(-c4cccc(N)c4)nn3)C(=O)O[C@]12C [SOLITHROMYCIN],MIC,Streptococcus pneumoniae [10],0.015 µg/mL
same,MIC,Streptococcus pyogenes [11],0.015 µg/mL
same,MIC,[12],0.12 µg/mL
same,MIC,Staphylococcus aureus [13],0.12 µg/mL
same,MIC,Staphylococcus aureus [14],0.06 µg/mL
same,MIC,Streptococcus pyogenes [15],0.06 µg/mL
same,MIC,Streptococcus pneumoniae [16],0.008 µg/mL
same,MIC,Staphylococcus aureus [17],0.12 µg/mL
same,MIC,Enterococcus faecalis [18],2 µg/mL
same,Activity,Staphylococcus aureus [19],>=3 log10CFU/ml
same,MIC,Enterococcus faecium [20],1 µg/mL
same,MIC,Haemophilus influenzae,2 µg/mL
same,MIC,Staphylococcus aureus [21],0.12 µg/mL
same,MIC,Moraxella catarrhalis,0.12 µg/mL
same,Activity,[22],Active
same,MIC,Enterococcus faecalis [23],0.06 µg/mL
same,Activity,Staphylococcus aureus [24],Active
same,Activity,Staphylococcus aureus [25],Active
same,MIC,Streptococcus pneumoniae [26],0.06 µg/mL
same,MIC,Staphylococcus aureus [27],0.12 µg/mL
same,Activity,Streptococcus pneumoniae [28],Active
same,MIC,Enterococcus faecium [29],0.06 µg/mL
same,Activity,Streptococcus pyogenes [30],>=3 log10CFU/ml
same,Activity,Streptococcus pyogenes [31],Active
same,MIC,Streptococcus mitis [32],≤ 0.008 µg/mL
same,Activity,[33],Active
same,MIC,Streptococcus mitis [34],0.12 µg/mL
same,Activity,Enterococcus faecalis [35],Active
same,Activity,Streptococcus pyogenes [36],Active
same,Activity,[37],>=3 log10CFU/ml
same,MIC,Staphylococcus aureus [38],0.12 µg/mL
same,MIC,Streptococcus pneumoniae [39],0.015 µg/mL
same,Activity,Streptococcus pyogenes [40],Active
same,Activity,[41],Active
same,MIC,Enterococcus faecalis [42],0.03 µg/mL
same,Activity,Streptococcus pneumoniae [43],>=3 log10CFU/ml
same,Activity,Staphylococcus aureus [5],Active
same,MIC,[44],0.12 µg/mL
